Measured values as given in ChEMBL document CHEMBL1671843, “Synthesis and SAR of Thiazolylmethylphenyl Glucoside as Novel C-Aryl Glucoside SGLT2 Inhibitors” (ACS Med Chem Lett, 2011).

How the values were obtained:
[1] = biological target: T1, Sodium/glucose cotransporter 2 (Homo sapiens, UniProt P31639); assay: Inhibition of human SGLT2 expressed in CHO cells assessed as [14C]-alpha-methyl-D-glucopyranoside uptake after 2 hrs by liquid scintillation counting; assay type: cell-based
T1 sequence (P31639 whole entry): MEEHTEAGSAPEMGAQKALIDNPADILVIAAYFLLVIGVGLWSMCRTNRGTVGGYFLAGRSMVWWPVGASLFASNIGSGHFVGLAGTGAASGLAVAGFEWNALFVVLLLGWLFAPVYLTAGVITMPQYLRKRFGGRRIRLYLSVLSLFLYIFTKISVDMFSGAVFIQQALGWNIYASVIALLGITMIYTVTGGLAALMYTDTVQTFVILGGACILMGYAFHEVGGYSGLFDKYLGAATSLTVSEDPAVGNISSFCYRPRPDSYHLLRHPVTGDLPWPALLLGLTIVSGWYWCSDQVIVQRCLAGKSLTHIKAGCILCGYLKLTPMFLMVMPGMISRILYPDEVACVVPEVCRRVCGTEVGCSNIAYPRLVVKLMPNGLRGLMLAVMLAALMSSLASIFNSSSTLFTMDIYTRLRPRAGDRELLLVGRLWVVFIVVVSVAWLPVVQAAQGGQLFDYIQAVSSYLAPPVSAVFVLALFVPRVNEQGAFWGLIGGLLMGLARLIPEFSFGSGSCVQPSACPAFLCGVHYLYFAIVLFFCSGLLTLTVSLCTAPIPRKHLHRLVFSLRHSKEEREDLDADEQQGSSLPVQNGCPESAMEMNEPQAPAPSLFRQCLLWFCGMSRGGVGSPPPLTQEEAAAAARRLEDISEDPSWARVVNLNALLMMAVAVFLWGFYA
Procedure, shortened: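 Sodium-dependent glucose transport assay against hSGLT2. IC50 was fitted by nonlinear regression. Values are from single determinations.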

Rattus norvegicus [2] = assay: Antidiabetic activity in Sprague-Dawley rat assessed as increase of urinary glucose excretion at 1 mg/kg, po relative to control; assay type: functional, Urine
Procedure, shortened: (§1)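 Normal Sprague-Dawley rats received a single oral dose of 1 or 10 mg/kg. Urinary glucose excretion was measured and expressed as fold elevation in glucose disposal over vehicle-treated controls. Values are means ± SEM, compared with vehicle by one-way ANOVA with Dunnett's post hoc test. Urine volume was also recorded.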

Rattus norvegicus [3] = assay: Antidiabetic activity in Sprague-Dawley rat assessed as increase of urinary glucose excretion at 10 mg/kg, po relative to control; assay type: functional, Urine; procedure, shortened: as §1
Rattus norvegicus [4] = assay: Antidiabetic activity in Sprague-Dawley rat assessed as increase of urine volume at 10 mg/kg, po relative to control; assay type: functional
Procedure, shortened: (§2)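 Normal Sprague-Dawley rats given a single oral dose (1 or 10 mg/kg) against vehicle controls. Urinary glucose excretion and urine volume were measured and expressed as fold over vehicle. Data are means ± SEM, compared to vehicle by one-way ANOVA with Dunnett's post hoc test.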

[5] = Oral bioavailability in Sprague-Dawley rat at 5 mg/kg; assay type: ADME, organism-based; settings: in vivo
Procedure, shortened: (§3)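 Male Sprague-Dawley rats dosed orally at 5 mg/kg. Measured Cmax with time to Cmax, elimination half-life and oral bioavailability (F).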

Rattus norvegicus [6] = assay: Antidiabetic activity in Sprague-Dawley rat assessed as increase of glucose disposal at 1 mg/kg, po relative to control; assay type: functional; procedure, shortened: as §2
Rattus norvegicus [7] = assay: Antidiabetic activity in Sprague-Dawley rat assessed as increase of glucose disposal at 10 mg/kg, po relative to control; assay type: functional; procedure, shortened: as §2
Rattus norvegicus [8] = assay: Antidiabetic activity in Sprague-Dawley rat assessed as increase of urine volume at 1 mg/kg, po relative to control; assay type: functional; procedure, shortened: as §2
[9] = Cmax in Sprague-Dawley rat at 5 mg/kg, po after 0.38 hrs; assay type: ADME, organism-based; parameters: dose 5 mg/kg, route oral; settings: in vivo; procedure, shortened: as §3
[10] = Elimination half life in Sprague-Dawley rat at 5 mg/kg, po; assay type: ADME, organism-based; parameters: dose 5 mg/kg, route oral; settings: in vivo; procedure, shortened: as §3

Row | IC50 [1] | SMILES | further results
1 | 0.72 nM | OC[C@H]1O[C@@H](c2ccc(Cl)c(Cc3ncc(-c4ccco4)s3)c2)[C@H](O)[C@@H](O)[C@@H]1O | fold change (FC) (Rattus norvegicus [2]): 230; fold change (FC) (Rattus norvegicus [3]): 700; fold change (FC) (Rattus norvegicus [4]): 3.7; bioavailability [5]: 20.6%
2 | 12.4 nM | CCCCCCCc1cnc(Cc2cc([C@@H]3O[C@H](CO)[C@@H](O)[C@H](O)[C@H]3O)ccc2Cl)s1 | 
3 | 19.6 nM | CCCCOc1cnc(Cc2cc([C@@H]3O[C@H](CO)[C@@H](O)[C@H](O)[C@H]3O)ccc2Cl)s1 | 
4 | 13.3 nM | OC[C@H]1O[C@@H](c2ccc(Cl)c(Cc3ncc(-c4ccccc4)s3)c2)[C@H](O)[C@@H](O)[C@@H]1O | 
5 | 9.31 nM | OC[C@H]1O[C@@H](c2ccc(Cl)c(Cc3ncc(-c4ccc(-c5ccccc5)cc4)s3)c2)[C@H](O)[C@@H](O)[C@@H]1O | 
6 | 1.57 nM | OC[C@H]1O[C@@H](c2ccc(Cl)c(Cc3ncc(-c4ccoc4)s3)c2)[C@H](O)[C@@H](O)[C@@H]1O | 
7 | 1.14 nM | OC[C@H]1O[C@@H](c2ccc(Cl)c(Cc3ncc(-c4cccs4)s3)c2)[C@H](O)[C@@H](O)[C@@H]1O | 
8 | 0.772 nM | OC[C@H]1O[C@@H](c2ccc(Cl)c(Cc3ncc(-c4ccsc4)s3)c2)[C@H](O)[C@@H](O)[C@@H]1O | fold change (FC) (Rattus norvegicus [6]): 160; fold change (FC) (Rattus norvegicus [7]): 730; fold change (FC) (Rattus norvegicus [8]): 2.5; fold change (FC) (Rattus norvegicus [4]): 4.2; Cmax [9]: 1540 ng/mL; half-life [10]: 2.51 h; bioavailability [5]: 15%
9 | 3.13 nM | OC[C@H]1O[C@@H](c2ccc(Cl)c(Cc3ncc(-c4nccs4)s3)c2)[C@H](O)[C@@H](O)[C@@H]1O | 
10 | > 10000 nM | O=C(O)c1cnc(Cc2cc([C@@H]3O[C@H](CO)[C@@H](O)[C@H](O)[C@H]3O)ccc2Cl)s1 | 
11 | 6.36 nM | OC[C@H]1O[C@@H](c2ccc(Br)c(Cc3ncc(-c4ccsc4)s3)c2)[C@H](O)[C@@H](O)[C@@H]1O | 
12 | 7.36 nM | OC[C@H]1O[C@@H](c2ccc(F)c(Cc3ncc(-c4ccsc4)s3)c2)[C@H](O)[C@@H](O)[C@@H]1O | 
13 | 14.6 nM | OC[C@H]1O[C@@H](c2ccc(C(F)(F)F)c(Cc3ncc(-c4ccsc4)s3)c2)[C@H](O)[C@@H](O)[C@@H]1O | 
14 | 140 nM | N#Cc1ccc([C@@H]2O[C@H](CO)[C@@H](O)[C@H](O)[C@H]2O)cc1Cc1ncc(-c2ccsc2)s1 | 
15 | 1.11 nM | OC[C@H]1O[C@@H](c2ccc(Cl)c(Cc3cnc(-c4ccsc4)s3)c2)[C@H](O)[C@@H](O)[C@@H]1O | 
16 |  | CCOc1ccc(Cc2cc([C@@H]3O[C@H](CO)[C@@H](O)[C@H](O)[C@H]3O)ccc2Cl)cc1 [DAPAGLIFLOZIN] | fold change (FC) (Rattus norvegicus [8]): 5.7; bioavailability [5]: 88%
